In data set [1] the test system is DU-145. Briefly: Metabolic stability in human DU145 cells assessed as sodium ((2R,3S,4R,5R)-5-(4-amino-7H-pyrrolo[2,3-d]pyrimidin-7-yl)-3,4-dihydroxytetrahydrofuran-2-yl)methyl hydrogenphosphate-NMP formation per million of cells at 10 uM after 6 hrs by LC/MS/MS analysis. The note with it: du-145, 6 h. The format is ADME, cell-based. In short, it runs like this:
(§1)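 Du145 seeded at 60% confluence in MEM/10% FBS; next day exposed to 10 μM compound for 6 or 24 h. Cells trypsinized, extracted in 70% MeOH, dried, resuspended in 1 mM ammonium phosphate pH 8.5. Nucleoside, NMP and NTP quantified by ion-pairing (dimethylhexylamine) LC/MS/MS against untreated-cell-extract standard curves; pmol per million cells.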

For data set [2], the system named is DU-145. Briefly: Metabolic stability in human DU145 cells assessed as sodium ((2R,3S,4R,5R)-5-(4-amino-7H-pyrrolo[2,3-d]pyrimidin-7-yl)-3,4-dihydroxytetrahydrofuran-2-yl)methyl hydrogenphosphate-NMP formation per million of cells at 10 uM after 24 hrs by LC/MS/MS analysis. The format is ADME, cell-based. The note with it: du-145, 24 h. The procedure, abridged: as §1

Data set [3] relates to DU-145. Put plainly: Metabolic stability in human DU145 cells assessed as sodium ((2R,3S,4R,5R)-5-(4-amino-7H-pyrrolo[2,3-d]pyrimidin-7-yl)-3,4-dihydroxytetrahydrofuran-2-yl)methyl hydrogentriphosphate-NTP formation per million of cells at 10 uM after 24 hrs by LC/MS/MS analysis. The format is ADME, cell-based. The note with it: du-145, 24 h. The procedure, abridged:
as §1

Data set [4] has as its system DU-145. Put plainly: Cytostatic activity against human DU145 cells after 5 days by SRB assay. In kind it is functional. The note with it: DU-145, 120 h. In short, it runs like this: (§2)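 Cells seeded per line density, overnight at 37 °C; day-zero plate TCA-fixed. 5-fold serial dilutions added, 5-day incubation; TCA fixation, 0.057% SRB in 1% acetic acid 30 min, dye dissolved in 10 mM Tris pH 10.5, A500. Growth relative to day-zero and untreated; GIC50 from sigmoidal dose–response fit; mean of two independent experiments.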

In data set [5] the test system is HCT-116. Put plainly: Cytostatic activity against human HCT116 cells after 5 days by SRB assay. In kind it is functional. The conditions noted are these: HCT-116, 120 h. The procedure, abridged:
as §2

In a further data set the target is Adenosine kinase (Homo sapiens, UniProt P55263). Put plainly: Inhibition of human ADK using [3H]-adenosine by scintillation counting.
A further data set has as its system MDA-MB-231. Put plainly: Cytotoxicity against human MDA-MB-231 cells after 3 days by MTT assay. The note with it: MDA-MB-231, 72 h. The format is functional, cell-based.
Data set [6] concerns HCT-116. Put plainly: Cytotoxicity against human HCT116 cells after 3 days by MTT assay. The note with it: HCT-116, 72 h. In kind it is functional, cell-based.
In the next data set the test system is CT26. Put plainly: Cytotoxicity against mouse CT26 cells after 3 days by MTT assay. The format is functional, cell-based. The conditions noted are these: CT26, 72 h.
The next data set has as its system MAT-Ly-Lu. Put plainly: Cytotoxicity against rat MAT-LyLu cells after 3 days by MTT assay. The format is functional, cell-based. The conditions noted are these: 72 h.
Data set [7] can be described thus: Cytotoxicity against human NCI-H146 cells after 3 days by MTT assay. The note with it: NCI-H146, 72 h. The format is functional, cell-based.
A short description of data set [8]: Cytotoxicity against human MES-SA cells after 3 days by MTT assay. The conditions noted are these: 72 h. The format is functional, cell-based.
Data set [9] concerns CCRF-CEM. Put plainly: Cell cycle arrest in human CCRF-CEM cells assessed as accumulation at G2/M phase at 5 time GI50 using propidium iodide staining by flow cytometry. The format is functional, cell-based. In short, it runs like this:
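CCRF-CEM seeded at 5 × 10^5 cells/ml, grown in RPMI 1640 with 10% FCS at 37 °C with 1× or 5× GIC50 of compound; vehicle controls harvested at same times. Cells ethanol-fixed, RNase-treated, stained with propidium iodide, flow cytometry at 488 nm; cell cycle phases scored.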

Data set [10] deals with CCRF-CEM. Put plainly: Inhibition of DNA synthesis in human CCRF-CEM cells assessed as BrdU incorporation at 1 to 5 times GI50 after 1 hr by FACS analysis. The format is functional, cell-based. The conditions noted are these: in the assay text read “at 5 times GI50 after longer incubation” for “at 1 to 5 times GI50 after 1 hr”. In short, it runs like this: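 CCRF-CEM cultured as for cell cycle (1× or 5× GIC50), pulsed with 10 μM BrdU for 30 min before harvest. Ethanol-fixed, DNA denatured in 2 M HCl, anti-BrdU then FITC secondary antibody, propidium iodide/RNase counterstain, flow cytometry at 488 nm.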

The nature of data set [11]: Antitumor activity against mouse P388D1 cells xenografted in DBA/2 mouse assessed as increase of mean survival days at 75 mg/kg, ip qd administered as 2 cycles on day 1 to 3 and day 8 to 10. In kind it is functional. The note with it: route intraperitoneal. The procedure, abridged:
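P388D1 mouse leukemia cells, grown in RPMI with 10% FBS, were implanted ip at 10^5 cells per mouse on day 0 into female DBA/2 mice (18–22 g, SPF) and randomized 10 per group. Dosing was once daily ip in 50% PEG400/deionized water (pH 7.0) on days 1–3 and 8–10, with vehicle for controls. Deaths were recorded daily, and MST and %ILS were calculated.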

SMILES strings stand for the structures. Active and inactive are the calls of the source. The calls are words filed in the database; no cut-off is given here.

Sequence of Adenosine kinase (P55263 whole entry): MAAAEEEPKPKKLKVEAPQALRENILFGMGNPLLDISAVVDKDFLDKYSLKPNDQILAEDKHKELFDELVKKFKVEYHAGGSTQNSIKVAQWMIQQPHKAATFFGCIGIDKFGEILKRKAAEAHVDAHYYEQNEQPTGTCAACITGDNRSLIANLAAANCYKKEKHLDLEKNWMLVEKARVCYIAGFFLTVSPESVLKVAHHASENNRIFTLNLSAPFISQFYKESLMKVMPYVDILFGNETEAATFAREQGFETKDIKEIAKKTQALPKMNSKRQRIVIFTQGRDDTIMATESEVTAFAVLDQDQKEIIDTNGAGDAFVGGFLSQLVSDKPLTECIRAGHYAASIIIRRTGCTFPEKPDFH

Regarding `Nc1ncnc2c1c(-c1cccs1)cn2[C@@H]1O[C@H](CO)[C@@H](O)[C@H]1O`, the Stability in the data set on DU-145 [1] is reported as 5.04 pmol; in the data set on DU-145 [2] it was 64 pmol; in the data set with DU-145 [3] it was 1.96 pmol. Besides, the results for the 50% growth inhibitory concentration (GI50) with DU-145 [4] and in the data set with HCT-116 [5] were 133 nM and 2.6 nM, respectively. In addition, the IC50 is over 5 µM on Adenosine kinase; 26 nM in the data set on MDA-MB-231; 60 nM with HCT-116 [6]; 124 nM with CT26; 180 nM in the data set on MAT-Ly-Lu; over 10 µM in data set [7]. The compound also gave an IC50 in data set [8] of 232 nM. In addition, the result with CCRF-CEM [9] was Active. For the same compound, in the data set on CCRF-CEM [10], the inhibition entry was “Active”. The MSD in data set [11] is 15.1 days.

Source of the values: ChEMBL document CHEMBL1811802, “Synthesis and significant cytostatic activity of 7-hetaryl-7-deazaadenosines” (J Med Chem, 2011).
